Laboratory results: publication PMC5783296 (SLAS discovery : advancing life sciences R & D, 2017)
Where a name gives a salt, the structure may show the parent alone. Each block holds one molecule with its values, some of them ahead of it.

Experiments:
[1] = target: T1, interaction between NHP2L1 and U4 5′SL (Homo sapiens, UniProt P55769); test: TR-FRET HTS assay of NHP2L1-U4 interaction; format: binding; details: for potency in dose response screening (IC50 ranking): dose responsive analysis, ten 1:3 dilutions, TR-FRET; for disruption of the interaction of U4 and NHP2L1: TR-FRET dose response, camptothecin derivatives
T1 sequence (P55769 1-128): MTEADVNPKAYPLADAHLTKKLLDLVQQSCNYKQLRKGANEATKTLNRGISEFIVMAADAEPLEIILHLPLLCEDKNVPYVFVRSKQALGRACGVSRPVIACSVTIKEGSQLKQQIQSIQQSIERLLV

U4 5′ SL [2] = test: 1D NMR titration of U4 5′SL; format: binding; details: U4:topotecan 1:0 to 1:10
Outline: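 Solution NMR at pH 5.0 (100 mM NaCl, 100 mM sodium phosphate, 10% D2O, 2% DMSO-d6). U4 5′SL at 100 μM with increasing test compound, monitored by 1D and 2D [1H,1H] TOCSY (60 ms mixing) and NOESY (100 ms mixing) spectra.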

[3] = tested on: pre-mRNA splicing (pTN23 reporter) in HEK293 cells; test: pTN23 splicing reporter assay; format: cell-based, Human; details: HEK293, topotecan 250nM, 24 hours
NHP2L1 U4 complex [4] = target: T2, NHP2L1 U4 complex (Homo sapiens, UniProt P55769); test: NMR of NHP2L1-U4 complex with topotecan; format: binding
T2 sequence (P55769 1-128): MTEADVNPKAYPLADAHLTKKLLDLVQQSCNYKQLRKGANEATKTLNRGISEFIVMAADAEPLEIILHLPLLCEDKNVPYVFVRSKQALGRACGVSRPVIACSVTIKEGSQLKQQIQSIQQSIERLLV
Outline: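 15N-labelled NHP2L1 was premixed 1:1 with unlabelled U4 5′SL in pH 5.0 phosphate buffer (100 mM NaCl, 10% D2O, 2% DMSO-d6), with backbone assigned from HNCA/HNCACB. Chemical shift perturbations were read from 2D [15N,1H] HSQC/TROSY at 64 scans, and at 400 scans for the 1:1:20 TROSY.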

NHP2L1 U4 complex [5] = target: T2, NHP2L1 U4 complex; test: Electrophoretic gel mobility shift assay; format: binding; details: topotecan 0.2, 2, 20, 200 μM
Outline: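 Recombinant NHP2L1 (E. coli BL21(DE3), Ni-chelate then gel filtration) plus biotinylated U4 5′SL, ±test compound, 45 min at room temperature in 20 mM Tris-HCl pH 7.6, 150 mM NaCl, 0.1% Triton X-100, 2 mM DTT, 0.5 g/L tRNA. Run on 6% retardation gel, 0.5× TBE, 100 V, 60 min, then nylon transfer and chemiluminescent detection. Shifted band quantified by densitometry as % of complex without compound.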

NHP2L1 protein = target: T3, NHP2L1 protein (Homo sapiens, UniProt P55769); test: Surface plasmon resonance, immobilized NHP2L1; format: binding; details: max 50μM, OneStep gradient injection, 20° C
T3 sequence (P55769 1-128): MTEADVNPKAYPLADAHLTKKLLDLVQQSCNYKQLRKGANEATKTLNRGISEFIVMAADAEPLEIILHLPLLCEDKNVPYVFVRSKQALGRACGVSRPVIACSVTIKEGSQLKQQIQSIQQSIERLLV

U4 5′ SL [6] = test: Surface plasmon resonance, immobilized U4 5′SL; format: binding; details: max 50μM, OneStep gradient injection, 20° C
[7] = target: T4, NHP2L1 (15.5K), His-tagged (UniProt P55769 1-128); test: TR-FRET
T4 sequence: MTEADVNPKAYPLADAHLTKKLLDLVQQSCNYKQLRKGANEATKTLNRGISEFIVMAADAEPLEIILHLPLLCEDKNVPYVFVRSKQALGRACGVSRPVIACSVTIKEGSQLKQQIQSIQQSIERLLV

Molecule: CC[C@@]1(O)C(=O)OCc2c1cc1n(c2=O)Cc2cc3cc(O)ccc3nc2-1 [10-OH-(S)-camptothecin]
potency in dose response screening (IC50 ranking) [1]: among the most potent inhibitors

Molecule: CC[C@@]1(O)C(=O)OCc2c1cc1n(c2=O)Cc2cc3c(CNC)c(O)ccc3nc2-1 [N-demethyl-topotecan, N-Desmethyl topotecan]
disruption of the interaction of U4 and NHP2L1 [1]: able to disrupt the interaction of U4 and NHP2L1

Molecule: CCc1c2c(nc3ccc(O)cc13)-c1cc3c(c(=O)n1C2)COC(=O)[C@]3(O)CC [SN-38]
disruption of the interaction of U4 and NHP2L1 [1]: able to disrupt the interaction of U4 and NHP2L1 | potency in dose response screening (IC50 ranking) [1]: among the most potent inhibitors

Molecule: CC[C@@]1(O)C(=O)OCc2c1cc1n(c2=O)Cc2cc3ccccc3nc2-1 [camptothecin, (S)-camptothecin]
disruption of the interaction of U4 and NHP2L1 [1]: less effective at disrupting the NHP2L1 and U4 interaction

Molecule: CCc1c2c(nc3ccc(OC(=O)N4CCC(N5CCCCC5)CC4)cc13)-c1cc3c(c(=O)n1C2)COC(=O)[C@]3(O)CC [irinotecan]
disruption of the interaction of U4 and NHP2L1 [1]: less effective at disrupting the NHP2L1 and U4 interaction

inhibition at 15 µM ([1]; read-out: percentage of inhibition in primary screening): 81.6%
Molecule: CC[C@@]1(O)C(=O)OCc2c1cc1n(c2=O)Cc2cc3c(CN(C)C)c(O)ccc3nc2-1 [topotecan hydrochloride]

potency in dose response screening (IC50 ranking) [1]: among the most potent inhibitors | binding to NHP2L1 by SPR (NHP2L1 protein): markedly less binding to NHP2L1 | binding to U4 by SPR (U4 5′ SL [6]): binds to U4 in a time-dependent manner
Molecule: CC[C@@]1(O)C(=O)OCc2c1cc1n(c2=O)Cc2cc3c(CN(C)C)c(O)ccc3nc2-1 [topotecan, Topotecan]
disruption of the interaction of U4 and NHP2L1 [1]: able to disrupt the interaction of U4 and NHP2L1 | binding to U4 5′ SL by 1D NMR (U4 5′ SL [2]): binding of topotecan to U4 5′ SL was confirmed | splicing efficiency (ratio of luciferase to β-galactosidase activities) ([3]; p<0.001): significantly decreased splicing efficiency | β-galactosidase activities ([3]; p=0.4): without changing significantly β–galactosidase activities | direct binding to NHP2L1-U4 complex by 1D NMR (NHP2L1 U4 complex [4]; 1D spectrum of complex): able to directly bind to the NHP2L1-U4 complex | displacement of NHP2L1 from U4 by 2D NMR (NHP2L1 U4 complex [4]; NHP2L1:U4:topotecan 1:1:20 (2mM topotecan)): displaces NHP2L1 from U4 only at high concentrations | inhibition of NHP2L1-U4 5′SL shift (NHP2L1 U4 complex [5]): greater inhibition with increasing concentrations

B1: Cy5-U4 5'SL (structured_RNA)
RNA: AUCGUAGCCAAUGAGGUUUAUCCGAGGCGCGAU
Kd [7]: 680 pM
